Compounds with a hit are over-represented: about 2.7% of the library has one in this group of screens.
VIM-2 inhibitor – VIM-2 metallo-beta-lactamase inhibitors, primary screen, biochemical, epi-absorbance readout, Pseudomonas aeruginosa enzyme. purified VIM-2, nitrocefin hydrolysis, epi-absorbance fluorescence. 0.89% of 290,000 active. AID 1527, 2009. inhibition, % at 5.6 µM;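 active means inhibition above the mean of all tested compounds plus 3 SD, cutoff set per screening run, cut at about 7.5% in these data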;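 further: red hydrolysis product quenches plate fluorescence so inhibitors raise well fluorescence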
Fh CTSL1 inh – Fasciola hepatica cathepsin L1 inhibitors, primary screen, counter-screen for PFM18AAP inhibitor project, biochemical, QFRET, fluorogenic peptide substrate. inhibition, % at 5.96 µM. 0.49% of 300,000 active. recombinant F. hepatica cathepsin L1, Z-Leu-Arg-MCA fluorescence. AID 1906, 2009;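 active means inhibition above the mean of all tested compounds plus 3 SD, set per screening campaign, cut at about 17% in these data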
PfM18AAP inh – PfM18AAP inhibitors, malaria aminopeptidase, primary screen, biochemical, QFRET, recombinant enzyme. H-Glu-NHMec fluorogenic cleavage. inhibition, % at 7.35 µM. 1.2% of 290,000 active. AID 1822, 2009;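 active means inhibition above the campaign mean inhibition over all tested compounds plus 3 SD, cut at about 28% in these data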
IMP-1 inh-1 – IMP-1 metallo-beta-lactamase inhibitors, primary screen, biochemical, epi-absorbance readout, Pseudomonas aeruginosa enzyme | inhibition, % at 5.6 µM | purified IMP-1, nitrocefin hydrolysis, epi-absorbance fluorescence | 0.45% of 290,000 active | metallo-beta-lactamase IMP-1 (Pseudomonas aeruginosa);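 active means inhibition above the mean plus 3 SD of all compounds in the same screening run, cut at about 4.5% in these data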
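assay system = purified recombinant IMP-1 metallo-beta-lactamase enzyme | schedule = 15 min preincubation plus 25 min reaction at 25 °C | signal = Epi-absorbance fluorescence, 480 nm excitation, 530 nm emission | read-out basis = percent inhibition from optical density relative to buffer-blank wells | controls = IMP-1 with DMSO as 0%, enzyme-free DMSO as 100%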
IMP-1 inh-2 – IMP-1 metallo-beta-lactamase inhibitors, confirmation, selectivity assay for selective VIM-2 inhibitor project, biochemical, epi-absorbance readout, triplicate; shares compounds with VIM-2 inhibitor; purified IMP-1, nitrocefin hydrolysis, epi-absorbance fluorescence; inhibition, % at 5.6 µM; 1,300 tested, under 10 active; AID 1856, 2009; call rule not given here
VIM-2 FRET ctr – VIM-2 inhibitors in FRET format, confirmation, artefact control for selective VIM-2 inhibitor project, biochemical, epi-absorbance artifact exclusion. AID 1857, 2009. 23% of 1,300 active. purified VIM-2, CCF2 FRET substrate hydrolysis. shares compounds with VIM-2 inhibitor. inhibition, % at 5.6 µM;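 active means inhibition above the mean of all tested compounds plus 3 SD, cut at about 19% in these data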
TEM-1 inh – TEM-1 serine beta-lactamase inhibitors, counter-screen for VIM-2 inhibitor project, biochemical, epi-absorbance, HTS; shares compounds with VIM-2 inhibitor; Purified TEM-1, nitrocefin hydrolysis, epi-absorbance fluorescence; inhibition, % at 5.6 µM; 3% of 1,300 active; AID 1866, 2009;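 active means inhibition above that campaign's mean inhibition plus 3 SD, cut at about 0.46% in these data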
Target sequence (P62593 whole entry, looked up): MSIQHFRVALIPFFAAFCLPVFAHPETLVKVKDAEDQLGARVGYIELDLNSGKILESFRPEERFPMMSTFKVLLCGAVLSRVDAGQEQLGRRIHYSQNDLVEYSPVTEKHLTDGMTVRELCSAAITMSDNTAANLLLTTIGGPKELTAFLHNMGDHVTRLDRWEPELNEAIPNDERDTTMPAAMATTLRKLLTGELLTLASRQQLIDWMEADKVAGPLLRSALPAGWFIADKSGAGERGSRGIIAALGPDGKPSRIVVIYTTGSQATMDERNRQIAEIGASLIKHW
VIM-2 confirm 2 – VIM-2 metallo-beta-lactamase inhibitors, confirmation, biochemical, epi-absorbance, hits shared with IMP-1 screen. shares compounds with VIM-2 inhibitor. purified VIM-2, nitrocefin hydrolysis. inhibition, % at 5.6 µM. 96% of 1,300 active;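 active means inhibition of the VIM-2 beta-lactamase enzyme above about 11% from the earlier first-round screen, limit read from the data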
Numbers stand for hits; - = inactive; . = no result given.

SMILES	VIM-2 inhibitor	Fh CTSL1 inh	PfM18AAP inh	IMP-1 inh-1	IMP-1 inh-2	VIM-2 FRET ctr	TEM-1 inh	VIM-2 confirm 2
c1ccc(-c2nccc(-c3ccco3)n2)nc1	34	-	-	-	-	-	-	30
Oc1ccccc1/C=N/Nc1nn[nH]n1	-	-	-	-	.	.	.	.
CCOC(=O)c1cnc2ccc(OCC)cc2c1NCCCN1CCOCC1	32	-	-	-	-	-	-	45
CCn1c(SCC(=O)Nc2oc(-c3ccccc3)c(-c3ccccc3)c2C#N)nnc1-c1ccncc1	-	-	-	-	.	.	.	.
COc1cnc(-c2ccccn2)nc1Oc1ccc(Cl)c2ccccc12	39	-	-	-	-	-	-	76
CCCCN(CC)CCNC(=O)c1ccc2c(Cl)c3c(nc2c1)CCC3	-	-	-	-	.	.	.	.
Cc1cc2oc(=O)cc(C)c2cc1NC(=O)CCC(=O)O	-	-	-	-	.	.	.	.
Cc1c(OCC(=O)N[C@@H](CSCc2ccccc2)C(=O)O)ccc2c3c(c(=O)oc12)CCC3	13.1	.	-	-	-	-	-	19.3
Cc1ccc2nc(-c3ccncc3)c(Nc3ccccc3)n2c1	-	-	-	-	.	.	.	.
Oc1c(Br)cc(C2N=C(c3ccccc3Cl)NO2)cc1Br (configuration not stated)	-	-	-	-	.	.	.	.
Cc1cccc(C(C)Nc2ccc([N+](=O)[O-])cn2)c1 (configuration not stated)	-	-	-	-	.	.	.	.
CN(CC(=O)Nc1ccc(F)cc1)C(=O)COC(=O)c1ccc(-c2ccccc2)cc1	.	-	.	.	.	.	.	.
Cn1cc(-c2ccccc2C(N)=O)c(=O)c2cc(Cl)ccc21	-	-	-	-	.	.	.	.
O=C(CSc1nnc(NC(=O)c2ccccc2F)s1)NCC1CCCO1 (configuration not stated)	15	-	-	-	-	28	-	17
CCc1cc(=O)oc2c3c(cc(OCC(=O)Nc4cccnc4)c12)OC(C)(C)CC3	67.2	-	-	-	-	-	-	77.7
Cn1cc(Br)c(C(=O)NNC(=O)c2cccc(Br)c2)n1	-	-	-	-	.	.	.	.
COc1cccc(C(=O)NCC(=O)NCc2cc(=O)n(C)c(=O)n2C)c1OC	-	-	-	-	.	.	.	.
CNc1ccccc(-c2ccc3cc4c(cc3n2)OCO4)c1=O	-	-	-	-	.	.	.	.
CCN1C(=O)C(=O)N(CC(=O)N2CCN(c3ccccc3)CC2)C1=O	.	-	.	.	.	.	.	.
COc1ccc(C)cc1NC(=O)Nc1ccccc1	-	-	-	-	.	.	.	.
COc1cc(-c2noc(C)c2C#Cc2nccn2C)cc(OC)c1OC	29.6	-	-	-	-	-	-	45.9
CC(O)[C@H]1CNC(=O)C(=O)N1CCC12CC3CC(CC(C3)C1)C2 (some centres not stated)	.	-	.	.	.	.	.	.
Cc1c(C)c2c(OCC(=O)NCc3ccncc3)cc3c(c2oc1=O)CCC(C)(C)O3	30.9	-	-	-	-	-	-	40.9
Cc1ccc(NC(=O)Cn2c(C)cc(C)c(C#N)c2=O)c(Cl)c1	-	-	-	-	.	.	.	.
O=C(NNC(=S)NC(=O)c1ccccc1)c1ccc([N+](=O)[O-])cc1	-	-	-	-	.	.	.	.
SMILES	VIM-2 inhibitor	Fh CTSL1 inh	PfM18AAP inh	IMP-1 inh-1	IMP-1 inh-2	VIM-2 FRET ctr	TEM-1 inh	VIM-2 confirm 2
O=C(CSc1nnc(NC(=O)c2ccccc2[N+](=O)[O-])s1)NCC1CCCO1 (configuration not stated)	19	-	-	-	-	35	-	23
Cc1ccc(C(=O)NCC(=O)OCC(=O)N(CC(C)C)c2c(N)n(Cc3ccccc3)c(=O)[nH]c2=O)cc1	.	-	.	.	.	.	.	.
CC(C)(C)c1ccc(COc2ccsc2C(=O)O)cc1	20	-	-	-	-	48	-	29
CC1CCN(CCCNC(=O)c2cc3c(=O)n(C)c4ccccc4c3n2C)CC1	21	-	-	-	-	-	-	31
Cc1nnc2c(N3CCN(C(=O)c4ccco4)CC3)nc3ccccc3n12	13	-	-	-	-	-	-	19
COC(=O)c1c(NC(=O)C(=O)NCCCN2CCOCC2)sc2c1CCC2	14	23	-	-	-	-	-	25
CC1(C)C(=O)CC[C@@]2(C)[C@H]1CC[C@@]1(C)CC3=C(CC[C@@H]12)[C@@]1(C)CCC(=O)C(C)(C)[C@@H]1CC3	.	-	.	.	.	.	.	.
CCC[C@@H](CNC)NC[C@H](Cc1ccccc1)NCCCCc1ccccc1	56	-	-	-	-	-	-	66
O=C1C(=O)N(Cc2cccnc2)C(c2ccccn2)/C1=C(/O)c1ccc(F)cc1 (configuration not stated)	52	-	-	-	-	76	-	69
COC(=O)c1c(NC(=O)C(=O)NCCCN2CCOCC2)sc2c1CC(C)(C)OC2	13	-	-	-	-	-	-	20
Oc1ccc(-c2cn3ccccc3n2)cc1	-	-	-	-	.	.	.	.
O=C(O)c1sccc1OCc1ccccc1	-	-	-	-	.	.	.	.
CCc1cccc(NC(=O)CCCn2nc(C)c3c(C)n(-c4ccccc4)nc3c2=O)c1	-	-	-	-	.	.	.	.
COCCn1c(SCC(=O)N(C)c2ccccc2)nc2c([nH]c3ccccc32)c1=O	-	-	-	-	.	.	.	.
O=C1c2cccc3cccc(c23)C(=O)N1c1nccs1	-	-	-	-	.	.	.	.
Cc1cc(=O)oc2c(C)c(OCC(=O)NC3CCN(Cc4ccccc4)CC3)ccc12	13.2	-	-	-	-	-	-	21.3
CCC(C)(C)C1CCc2[nH]nc(C(=O)O)c2C1 (configuration not stated)	.	-	.	.	.	.	.	.
CC1CC(C)CN(CCOc2ccc(Br)cc2)C1 (configuration not stated)	-	-	-	-	.	.	.	.
CC1CCCC(C)N1C(=O)CSc1nnc(NC(=O)c2cccs2)s1 (configuration not stated)	20	-	-	-	-	52	-	37
Cn1c(C(=O)NCCN2CCCCCC2)cc2c(=O)n(C)c3ccccc3c21	19	-	-	-	-	-	-	29
Cc1ccc(CN(C(=O)N2CCN(C)CC2)S(=O)(=O)c2ccc(C)cc2)cc1	.	-	.	.	.	.	.	.

Screening results from PubChem BioAssay.
